The source made the active and inactive calls. The rule behind the calls is not given here.
How the values were obtained:
[1] = molecular target: T1, Free fatty acid receptor 1 (Homo sapiens, UniProt O14842); assay: Agonist activity at human FFA1 receptor expressed in CHO cells assessed as Ca2+ influx at 100 nM by FLIPR assay; assay type: functional, cell-based
In short: (§1)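 Human FFA1 stably expressed in CHO cells, seeded at 15K/well and grown 16 h at 37 °C, 5% CO2. Cells loaded 1 h at 37 °C with Fluo 4-AM (2.5 µg/mL), 2.5 mmol/L probenecid and 0.1% fatty acid-free BSA. Single screening concentration as listed. Ca2+ flux read on FLIPR Tetra and expressed as % of the 10 µM γ-linolenic acid response after vehicle subtraction. Mean of three independent experiments.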

[2] = molecular target: T1, Free fatty acid receptor 1; assay: Agonist activity at human FFA1 receptor expressed in CHO cells assessed as Ca2+ influx by FLIPR assay; assay type: functional, cell-based
In short: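 Ca2+ flux assay in CHO cells stably expressing human FFA1: seeded at 15K/well and grown 16 h, then Fluo 4-AM loaded 1 h at 37 °C with probenecid and fatty acid-free BSA. Compounds tested at various concentrations. Response normalized to vehicle (0%) and 10 µM γ-linolenic acid (100%). EC50 from concentration–response fitting, mean of three determinations.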

Mus musculus [3] = assay: Antidiabetic activity in overnight fasted ICR mouse assessed as decrease in blood glucose level at […], po administered 30 mins prior to glucose challenge measured after 15 to 120 mins by OGTT method; assay type: functional, organism-based; conditions: 38 umol/kg
In short: (§2)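 Male ICR mice, 10 weeks old, 18-22 g, fasted overnight (12 h), n = 6 per group. Single oral dose in 0.5% CMC-Na vehicle (10 mL/kg), […] for the reference compound (20 mg/kg) and for the test compounds. Oral glucose load (30%, 3 g/kg) given 30 min later. Tail blood glucose measured by test strip at -30, 0, 15, 30, 45, 60 and 120 min. AUC0-2h also derived. Mean ± SEM.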

Mus musculus [4] = assay: Antidiabetic activity in overnight fasted ICR mouse assessed as decrease in plasma glucose AUC at […], po administered 30 mins prior to glucose challenge measured after 15 to 120 mins by OGTT method; assay type: functional, organism-based; in short: as §2
[5] = molecular target: T1, Free fatty acid receptor 1; assay: Agonist activity at human FFA1 receptor expressed in CHO cells assessed as Ca2+ influx at 300 nM by FLIPR assay; assay type: functional, cell-based; in short: as §1
Mus musculus [6] = assay: Hepatotoxicity in ICR mouse assessed as total bilirubin levels in serum at 20 mg/kg qd administered through oral gavage for 30 days (reference value: 4.1 +/- 0.4 IU/L); assay type: toxicity, organism-based; conditions: in vivo, 720 h
Mus musculus [7] = assay: Hepatotoxicity in ICR mouse assessed as alanine aminotransferase levels in serum at 20 mg/kg qd administered through oral gavage for 30 days (reference value: 35 +/- 4.3 IU/L); assay type: toxicity, organism-based; conditions: in vivo, 720 h
Mus musculus [8] = assay: Antihyperglycemic activity in overnight fasted STZ-induced type 2 dibetic C57BL/6 mouse assessed as decrease in blood glucose level at 20 mg/kg, po administered 30 mins prior to glucose challenge measured after 15 to 120 mins by OGTT method; assay type: functional, organism-based
In short: (§3)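 Male C57BL/6 mice fed a 45%-fat diet for 4 weeks, given STZ i.p. (80 mg/kg), then high-fat diet for 4 more weeks. Fasting glucose of 11.1 mmol/L or higher taken as diabetic. After a 12 h fast, n = 6 per group, with a normal-mouse control group. Oral dose in 0.5% CMC-Na, then oral glucose (20%, 2 g/kg) 30 min later. Strip glucose at -30 to 120 min.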

Mus musculus [9] = assay: Hepatotoxicity in ICR mouse assessed as aspartate aminotransferase levels in serum at 20 mg/kg qd administered through oral gavage for 30 days (reference value: 133.1 +/- 13.1 IU/L); assay type: toxicity, organism-based; conditions: in vivo, 720 h
Mus musculus [10] = assay: Antidiabetic activity in overnight fasted ICR mouse assessed as decrease in blood glucose level at 20 mg/kg, po administered 30 mins prior to glucose challenge measured after 15 to 120 mins by OGTT method; assay type: functional, organism-based; in short: as §2
Mus musculus [11] = assay: Toxicity in overnight fasted ICR mouse assessed as hypoglycemic effect at 15 mg/kg, po after 30 to 120 mins […]; assay type: organism-based; conditions: in vivo
In short: (§4)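 Fasting hypoglycemia test without a glucose load: male ICR mice, 10 weeks old, fasted overnight, 3 groups of n = 6. Single oral dose of 60 mg/kg test compound, 15 mg/kg glibenclamide or 0.5% CMC-Na vehicle. Tail-vein blood glucose measured by test strip at 0, 30, 60, 90, 120 and 180 min. Mean ± SEM.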

Mus musculus [12] = assay: Antidiabetic activity in overnight fasted po dosed ICR mouse assessed as decrease in blood glucose level administered 30 mins prior to glucose challenge measured after 15 to 120 mins by OGTT method; assay type: functional, organism-based; in short: as §2
Mus musculus [13] = assay: Hepatotoxicity in ICR mouse assessed as alanine aminotransferase levels in serum at 30 mg/kg qd administered through oral gavage for 30 days (reference value: 35 +/- 4.3 IU/L); assay type: toxicity, organism-based; conditions: in vivo, 720 h
Mus musculus [14] = assay: Hepatotoxicity in ICR mouse assessed as total bilirubin levels in serum at 30 mg/kg qd administered through oral gavage for 30 days (reference value: 4.1 +/- 0.4 IU/L); assay type: toxicity, organism-based; conditions: in vivo, 720 h
Mus musculus [15] = assay: Antidiabetic activity in overnight fasted ICR mouse assessed as decrease in blood glucose level at 60 mg/kg, po administered 30 mins prior to glucose challenge measured after 60 mins by OGTT method; assay type: functional, organism-based
In short: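 Dose–response OGTT in male ICR mice, 10 weeks old, fasted 12 h, 5 groups of n = 6. Oral doses of 10, 30 or 60 mg/kg, or reference at 20 mg/kg, in 0.5% CMC-Na. Glucose (30%, 3 g/kg) given orally 30 min after dosing. Tail-blood glucose read by test strip at -30, 0, 15, 30, 45, 60 and 120 min. Mean ± SEM.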

Mus musculus [16] = assay: Antihyperglycemic activity in overnight fasted STZ-induced type 2 dibetic C57BL/6 mouse assessed as decrease in blood glucose level at 30 mg/kg, po administered 30 mins prior to glucose challenge measured after 15 to 120 mins by OGTT method; assay type: functional, organism-based; in short: as §3
Mus musculus [17] = assay: Toxicity in overnight fasted ICR mouse assessed as hypoglycemic effect at 60 mg/kg, po after 30 to 120 mins […]; assay type: organism-based; conditions: in vivo; in short: as §4
Mus musculus [18] = assay: Hepatotoxicity in ICR mouse assessed as aspartate aminotransferase levels in serum at 30 mg/kg qd administered through oral gavage for 30 days (reference value: 133.1 +/- 13.1 IU/L); assay type: toxicity, organism-based; conditions: in vivo, 720 h

T1 sequence (O14842 whole entry): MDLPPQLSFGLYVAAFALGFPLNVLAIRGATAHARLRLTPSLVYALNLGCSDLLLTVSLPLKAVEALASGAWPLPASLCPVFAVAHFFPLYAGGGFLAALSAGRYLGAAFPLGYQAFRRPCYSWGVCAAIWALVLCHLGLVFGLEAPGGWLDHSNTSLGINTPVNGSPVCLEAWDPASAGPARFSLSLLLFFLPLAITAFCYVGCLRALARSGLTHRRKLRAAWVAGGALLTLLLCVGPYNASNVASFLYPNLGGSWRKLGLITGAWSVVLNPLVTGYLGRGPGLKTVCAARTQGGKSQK

| SMILES | Activity [1] | Activity [5] | also measured |
| --- | --- | --- | --- |
| Cc1cc(OCCCS(C)(=O)=O)cc(C)c1-c1cccc(COc2ccc3c(c2)OC[C@H]3CC(=O)O)c1 [FASIGLIFAM] | – | – | Activity (Mus musculus [6]): 4 IU/L; Activity (Mus musculus [7]): 48.3 IU/L; Activity (Mus musculus [8]): Active; Activity (Mus musculus [9]): 181.1 IU/L; Activity (Mus musculus [10]): Active |
| O=C(O)CC1COc2cc(OCc3nnc(-c4ccccc4)o3)ccc21 (stereo not drawn) | 1.54% | 6.31% | – |
| COc1cc(-c2nc(C)c(COc3ccc4c(c3)OCC4CC(=O)O)s2)cc(OC)c1OC (stereo not drawn) | 7.47% | – | – |
| Cc1nc(-c2cccc3ccccc23)sc1COc1ccc2c(c1)OCC2CC(=O)O (stereo not drawn) | 8.53% | – | – |
| COc1ccc(Cl)cc1C(=O)NCCc1ccc(S(=O)(=O)NC(=O)NC2CCCCC2)cc1 [GLYBURIDE] | – | – | Activity (Mus musculus [11]): Toxic |
| O=C(O)CC1COc2cc(OCc3nc(-c4ccccc4)cs3)ccc21 (stereo not drawn) | 0.16% | 0.23% | – |
| O=C(O)CC1COc2cc(OCc3cn(-c4ccccc4)nn3)ccc21 (stereo not drawn) | – | 0.89% | – |
| COc1cc(OC)cc(-c2nc(C)c(COc3ccc4c(c3)OCC4CC(=O)O)s2)c1 (stereo not drawn) | 17.5% | – | – |
| O=C(O)CC1COc2cc(OCc3nnc(-c4ccccc4)s3)ccc21 (stereo not drawn) | 3.36% | 13.7% | – |
| Cc1nc(-c2cc3ccccc3o2)sc1COc1ccc2c(c1)OCC2CC(=O)O (stereo not drawn) | 14.8% | – | – |
| Cc1cc(COc2ccc3c(c2)OCC3CC(=O)O)nn1-c1ccccc1 (stereo not drawn) | 0.98% | 1.23% | – |
| O=C(O)CC1COc2cc(OCc3cc(-c4ccccc4)on3)ccc21 (stereo not drawn) | 0.84% | 1.67% | – |
| O=C(O)CC1COc2cc(OCc3ncc(-c4ccccc4)o3)ccc21 (stereo not drawn) | 2.34% | 10.2% | – |
| Cc1nc(-c2cccs2)sc1COc1ccc2c(c1)OCC2CC(=O)O (stereo not drawn) | 35.1% | – | – |
| O=C(O)CC1COc2cc(OCc3ncc(-c4ccccc4)s3)ccc21 (stereo not drawn) | 5.26% | 19.8% | – |
| O=C(O)CC1COc2cc(OCc3csc(-c4ccccc4)n3)ccc21 (stereo not drawn) | 0.15% | 5.67% | – |
| Cc1nc(-c2ccccc2)oc1COc1ccc2c(c1)OCC2CC(=O)O (stereo not drawn) | 7.15% | 21.2% | – |
| Cc1nc(-c2ccc(Cl)s2)sc1COc1ccc2c(c1)OCC2CC(=O)O (stereo not drawn) | 8.34% | – | – |

Continued, in another order:

| Activity [1] | Activity [5] | SMILES | also measured |
| --- | --- | --- | --- |
| 46.8% | – | COc1ccc(-c2nc(C)c(COc3ccc4c(c3)OCC4CC(=O)O)s2)cc1 (stereo not drawn) | EC50 [2]: 123 nM |
| 56.9% | – | Cc1nc(-c2cccc(F)c2)sc1COc1ccc2c(c1)OCC2CC(=O)O (stereo not drawn) | Activity (Mus musculus [3]): Active; Activity (Mus musculus [4]): Active; EC50 [2]: 64.8 nM |
| 47.2% | – | Cc1cccc(-c2nc(C)c(COc3ccc4c(c3)OCC4CC(=O)O)s2)c1 (stereo not drawn) | EC50 [2]: 119 nM |
| 54.8% | 67.4% | Cc1nc(-c2ccccc2)sc1COc1ccc2c(c1)OCC2CC(=O)O (stereo not drawn) | Activity (Mus musculus [3]): Active |
| 50.4% | – | Cc1nc(-c2ccc(C(F)(F)F)cc2)sc1COc1ccc2c(c1)OCC2CC(=O)O (stereo not drawn) | EC50 [2]: 96.7 nM |
| 53.4% | – | Cc1nc(-c2ccc(Cl)cc2)sc1COc1ccc2c(c1)OCC2CC(=O)O (stereo not drawn) | Activity (Mus musculus [3]): Active; Activity (Mus musculus [4]): Active; EC50 [2]: 85.6 nM |
| 12.4% | – | Cc1nc(-c2ccccc2Cl)sc1COc1ccc2c(c1)OCC2CC(=O)O (stereo not drawn) | – |
| 43% | – | Cc1nc(-c2cccc(Cl)c2)sc1COc1ccc2c(c1)OCC2CC(=O)O (stereo not drawn) | EC50 [2]: 138 nM |
| 54.9% | – | Cc1ccc(-c2nc(C)c(COc3ccc4c(c3)OCC4CC(=O)O)s2)cc1 (stereo not drawn) | Activity (Mus musculus [3]): Active; Activity (Mus musculus [4]): Active; EC50 [2]: 73.5 nM |
| 25.8% | – | Cc1nc(-c2ccccc2F)sc1COc1ccc2c(c1)OCC2CC(=O)O (stereo not drawn) | – |
| 56.5% | – | Cc1nc(-c2ccsc2)sc1COc1ccc2c(c1)OCC2CC(=O)O (stereo not drawn) | Activity (Mus musculus [3]): Active; EC50 [2]: 68.5 nM |
| 35.7% | – | Cc1nc(-c2cccc(C(F)(F)F)c2)sc1COc1ccc2c(c1)OCC2CC(=O)O (stereo not drawn) | – |
| 61.6% | – | Cc1nc(-c2ccc(F)cc2)sc1COc1ccc2c(c1)OCC2CC(=O)O (stereo not drawn) | Activity (Mus musculus [12]): Dose-dependent effect; Activity (Mus musculus [13]): 37.5 IU/L; Activity (Mus musculus [14]): 4 IU/L; Activity (Mus musculus [15]): Active; Activity (Mus musculus [3]): Active; Activity (Mus musculus [16]): Active; Activity (Mus musculus [4]): Active; EC50 [2]: 48.7 nM; Activity (Mus musculus [17]): Non-toxic; Activity (Mus musculus [18]): 141.8 IU/L |
| 7.76% | – | Cc1nc(-c2ccccc2C(F)(F)F)sc1COc1ccc2c(c1)OCC2CC(=O)O (stereo not drawn) | – |
| 10.7% | – | Cc1ccccc1-c1nc(C)c(COc2ccc3c(c2)OCC3CC(=O)O)s1 (stereo not drawn) | – |
